# Bioassay records: PubChem BioAssay, Sanford-Burnham Center for Chemical Genomics
# hiPSC survival – hiPSC single-cell survival enhancement; ATPlite luminescence; 100% = ROCK inhibitor wells, 0% = DMSO; survival enhancement, % at 20 µM; 360,000 compounds, 0.044% hits; AID 602274; in the data active means survival enhancement above about 18%;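 further: cells exposed to compounds for 16 hours before the ATP read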
# H9c2 TAG inh – triacylglycerol accumulation inhibition; 230,000 compounds, 0.66% hits; H9c2 cells, Nile Red lipid (TAG) fluorescence; cells loaded with 200 µM oleic acid; inhibition, % at 12.5 µM;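 active means pattern-corrected inhibition of lipid staining of at least 50% with the nuclear-stain viability signal not falling by more than 50%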;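 further: 0% = DMSO wells and 100% = triacsin C control wells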
# Gli-Sufu block – blocks Gli-Sufu signaling in a luciferase reporter | Sufu-KO-LIGHT fibroblasts, Gli luciferase reporter luminescence | AID 588413 | inhibition, % at 5 µM | 340,000 compounds, 0.74% hits;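 active means inhibition above about 55%, limit read from the data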;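 further: 0% = DMSO-treated cells and 100% = wells with medium but no cells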
# Jurkat NFkB inh – inhibitors of the PMA/ionomycin-induced NF-kB reporter in Jurkat cells | 330,000 compounds, 0.53% hits | AID 435003 | inhibition, % at 4 µM | PMA/ionomycin-induced NF-kB luciferase reporter, luminescence; in the data active means inhibition above about 50%
# Lipid droplet – hepatic lipid droplet formation modulation; AML12 mouse hepatocytes, oleate lipid droplets, BODIPY imaging; inhibition, % at 6.5 µM; 240,000 compounds, 0.4% hits; AID 1656;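 active means lipid droplet intensity inhibited by at least 50%, with more than 500 cells counted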
#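 Test system: AML12 mouse liver cells; schedule: overnight exposure; technique: high-content imaging of BODIPY-stained droplets and DAPI nuclei; read-out: % inhibition of corrected integrated BODIPY droplet signal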
# 697 NFkB inh – inhibitors of the PMA/ionomycin-induced NF-kB reporter in 697 B cells; inhibition, % at 4 µM; 697 B-cell NF-kB luciferase reporter, 16 h; 330,000 compounds, 0.33% hits; AID 435022; in the data active means inhibition above about 35%
# TAG conf – confirmation of triacylglycerol accumulation inhibitors; shares compounds with H9c2 TAG inh; H9c2 lipid accumulation, Nile Red fluorescence; cells loaded with 200 µM oleic acid; inhibition, % at 12.5 µM; 990 compounds, 71% hits;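 active means mean inhibition across replicates of 40% or more; inactive means mean inhibition below 40%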;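 further: plate controls were DMSO only wells for no effect and Triacsin C treated wells for full effect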
# * = called active by the depositor; nt = not tested or not shown; ! = repeats disagree. Compounds with a hit are over-represented: about 1.8% of the library has one in this group of screens.
SMILES,hiPSC survival,H9c2 TAG inh,Gli-Sufu block,Jurkat NFkB inh,Lipid droplet,697 NFkB inh,TAG conf
CCC(=O)Nc1c(C(=O)Nc2ccc3c(c2)OCCO3)oc2ccccc12,0,6,-91,-92,5,-70,nt
O=C(CCC1CCCN(C(=O)c2ccc3c(c2)OCO3)C1)N1CCN(c2ccccn2)CC1 (stereo not drawn),0,-13,5,4,0,-13,nt
Nc1ccccc1Nc1cccc(C(F)(F)F)c1,-2,68*,30,20,47,22,74*
COc1cc(NC(=O)c2nccnc2N)cc(C(=O)Nc2cccc(C(F)(F)F)c2)c1,-1,61*!,23,-13,-5,-3,35
Cc1[nH]c(=O)c(C#N)c(C)c1CCC(=O)NCc1cccc(C(F)(F)F)c1,0,nt,-3,-2,-35,2,nt
CC(C)CCN1C(=O)c2ccc(C(=O)N3CCCCC3)cc2C1=O,0,9,-3,2,nt,-14,nt
Cc1ccc2c(=O)n3c(nc2c1)C(Cc1ccc(O)cc1)NC(=O)c1cc2ccccc2cc1-3 (stereo not drawn),-1,53*,nt,nt,nt,nt,67*
CCNc1nc(SC(C)C(=O)Nc2ccccc2)nc(N(C)C)n1 (stereo not drawn),0,54*,9,3,32,-21,28
CCOC(=O)c1cc(CC)sc1NC(=O)c1cc(OC)c(OC)c(OC)c1,-1,66*,13,4,14,14,37
CCCCn1nnnc1C(c1ccccc1)N1CCN(c2cccc(C(F)(F)F)n2)CC1 (stereo not drawn),-1,nt,nt,nt,nt,nt,nt
COCCN(C(=O)COc1ccccc1C#N)c1c(N)n(Cc2ccccc2)c(=O)[nH]c1=O,0,7,-2,1,nt,10,nt
CCc1nnc(NC(=O)c2cc3c(s2)CCCCC3)s1,-3,50*,-5,-119,nt,-116,12
COc1cccc(/C=C/C(=C2\C(=O)N(c3ccccc3)N=C2C)c2ccc(Br)cc2)c1OC,1,79*,-3,nt,nt,nt,97*
CCOc1ccc(CCNC(=O)CCc2nc(-c3ccc(C)cc3)no2)cc1OCC,4,63*,-2,11,nt,-18,45*
N#Cc1cn(-c2ccccc2)nc1-c1ccc2c(c1)OCCO2,4,59*,-89,-69,24,-139,11
O=C(C[C@H]1C[C@H](C(=O)N2CCCCC2)[C@@]2(CCc3ccccc3)c3[nH]c4ccc(Cl)cc4c3CCN2C1=O)NCc1cccc(C(F)(F)F)c1,-2,102*,-6,nt,nt,9,100*
CCOC(=O)Cn1ccc(NC(=O)COc2ccc(F)cc2F)n1,0,nt,-10,2,15,1,nt
O=C1NC(Cc2ccc(O)cc2)c2nc3ccc(Cl)cc3c(=O)n2-c2cc3ccccc3cc21 (stereo not drawn),-2,64*,nt,nt,nt,nt,60*
O=[N+]([O-])c1ccc(Nc2nc(NC3CCCCC3)nc(N3CCCC3)n2)cc1,-2,61*,14,-10,14,-25,82*
COc1ccc2[nH]c(=O)c(CN(Cc3cccnc3)C(=S)NCC3CCCO3)cc2c1 (stereo not drawn),1,7,-14,-7,8,22,nt
COc1cc(OC)c2c(-c3ccccc3)cc(=O)oc2c1C(CCN1CCN(c2ccccc2)CC1)c1ccc(N(C)C)cc1 (stereo not drawn),-3,54*,-23,-10,39,4,63*
CO/N=C\CC(=O)Nc1ccc(Oc2ccccc2)cc1,2,61*,15,42,18,-35,81*
COc1cccc(C2c3c(C)nn(-c4ccc([N+](=O)[O-])cc4)c3N=C3C(=O)Nc4ccccc4N32)c1 (stereo not drawn),0,76*,20,27,-12,11,81*
CN(C(=O)COC(=O)CSc1cc(Cl)ccc1Cl)c1c(N)n(Cc2ccccc2)c(=O)[nH]c1=O,0,-1,-5,-14,nt,-24,nt
CCCOc1ccc(-c2nnc(-c3ccco3)o2)cc1,-3,nt,-97,-73,nt,-223,nt
SMILES,hiPSC survival,H9c2 TAG inh,Gli-Sufu block,Jurkat NFkB inh,Lipid droplet,697 NFkB inh,TAG conf
CC(C)Sc1nc(SCC(=O)NCc2ccco2)c2c3c(sc2n1)COC(C)(C)C3,0,19,-10,-140,nt,-36,nt
CCCCCc1cc(=O)oc2c(C(CCN3CCN(c4ccccc4)CC3)c3ccc(N(C)C)cc3)c(OC)cc(OC)c12 (stereo not drawn),0,73*,-7,-2,24,16,63*
COc1cc(-c2cnc3c(NC=O)cc(-c4cccc(NC(C)=O)c4)cn23)cc(OC)c1OC,0,73*,nt,nt,nt,nt,96*
CCN(CCn1cccn1)C(=O)c1cc(COc2cccc3cccnc23)on1,-1,-4,-23,-9,-2,11,nt
COc1ccc(-c2cc(C(=O)Nc3cc(OC)cc(C(=O)Nc4cccc(C(F)(F)F)c4)c3)[nH]n2)cc1,-3,84*,36,-28,48,-5,77*
COCCNc1nnc(SC(C)C(=O)Nc2c(C)n(C)n(-c3ccccc3)c2=O)s1 (stereo not drawn),0,-7,-11,15,4,-3,nt
Cc1occc1C(=O)NC(C)CCc1ccccc1 (stereo not drawn),2,51*,-22,0,nt,5,54*
CCc1nn(C(C)C(=O)NCc2cccc(OC)c2)c(=O)c2cc3occc3n12 (stereo not drawn),0,nt,22,0,-48,3,nt
O=C(Nc1cccc2ncccc12)c1ccc(Cl)cc1,-1,71*,14,5,6,13,75*
Cc1ccc(NC(=O)COC(=O)c2ccc3c(c2)NC(=O)C2CCCN32)cc1 (stereo not drawn),1,66*,-21,-4,-5,3,22
Cn1c(SCC(=O)c2ccc(O)cc2O)nnc1-c1ccccc1,0,nt,-18,7,2,0,nt
Cc1ccc(NC(=O)CCc2ccc(C)o2)cc1,0,nt,10,-13,0,-38,nt
CCS(=O)(=O)Nc1cccc(-c2ccc3nnc(-c4cccnc4)n3n2)c1,0,nt,6,-13,-14,8,nt
COc1ccccc1CNC(=O)CN1C(=O)NC(c2ccccc2)(c2ccc(C)c(C)c2)C1=O (stereo not drawn),0,54*,-20,11,nt,-2,36
CC(=O)NCCc1nc2cc(NC(=O)COc3cccc(C)c3)ccc2n1C,0,nt,-7,-8,-5,0,nt
COc1ccc(OC)c(N/C=C/C(=C(C#N)C#N)N(C)C)c1,1,nt,4,9,8,-34,nt
Cc1ncoc1C(=O)N1CCCC(C(=O)c2cccc3ccccc23)C1 (stereo not drawn),0,-24,6,1,-8,14,nt
